Assay [1] in a line: inhibitors of TNFa-induced NFkB p65 translocation, primary screen, imaging, HUVEC, MLSMR starter and 10KST1 sets (AID 438;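 active = inhibition above 20% together with a positive visual image hit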;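 note: compound added about 3h40 before a 20 min TNFalpha stimulation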;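 for inhibition: signal is the nuclear over cytoplasmic p65 intensity ratio per well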). The settings on record: HUVEC TNFa-induced p65 nuclear translocation; cell count: measured here: nuclei count (cytotoxicity indicator), at 2.08 µM; inhibition: at 2 µM, stronger effect = higher value, 0% TNFa-plus-vehicle, 100% no-TNFa wells.
Assay [2] can be described thus: endothelial E-selectin expression blockers – imaging, HUVEC, immunofluorescence, MLSMR starter and 10KST1 sets, primary screen (AID 487;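 active = visually confirmed hit in the image check and inhibition above 20%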;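 for inhibition: signal is fraction of cell area covered by stained E-selectin grains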;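 for nuclei count: 100% = median nuclei count of all wells on the same plate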). The settings on record: HUVEC TNFalpha-induced E-selectin immunofluorescence imaging, at 2 µM; inhibition: stronger effect = higher value; nuclei count: measured here: cell number, toxicity.
The nature of assay [3]: Primary imaging screen for DUSP6 inhibitors that restore phospho-Erk in transfected HeLa cells, chemical complementation (AID 609).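 For inhibition: phospho-Erk level distribution per well compared with pooled transfected vehicle control wells.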 The settings on record: HeLa MKP-3 transfected, phospho-Erk imaging KS statistic, at 10 µM, cells stimulated with TPA for 15 min.
Assay [4] deals with Dual specificity protein phosphatase 6 (Homo sapiens) (UniProt Q16828). The description is as above. The settings on record: HeLa MKP-3 transfected, phospho-Erk imaging KS statistic; at 10 µM; stronger effect = higher value; cells stimulated with TPA for 15 min.
Dual specificity protein phosphatase 6 (Homo sapiens), sequence (Q16828 whole entry, looked up): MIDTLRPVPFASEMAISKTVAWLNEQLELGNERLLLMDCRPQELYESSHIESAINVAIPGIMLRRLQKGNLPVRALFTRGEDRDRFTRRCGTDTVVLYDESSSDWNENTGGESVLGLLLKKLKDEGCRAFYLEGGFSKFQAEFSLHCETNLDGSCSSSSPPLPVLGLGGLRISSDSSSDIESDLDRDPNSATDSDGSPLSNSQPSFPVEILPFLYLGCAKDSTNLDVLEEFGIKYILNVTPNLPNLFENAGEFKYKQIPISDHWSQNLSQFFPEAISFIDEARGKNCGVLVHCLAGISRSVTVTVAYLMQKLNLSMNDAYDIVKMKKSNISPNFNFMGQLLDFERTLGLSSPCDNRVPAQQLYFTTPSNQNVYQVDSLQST
Assay [5] has as its target Voltage-gated potassium channel subunit beta-2 (Rattus norvegicus) (UniProt P62483). In words: inhibitors of rat Kvbeta2 reductase activity – biochemical, NADPH fluorescence, primary screen (AID 622;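 active = fluorescence slope higher than the sample average by over 3 SD, cut at about -0.22 in these data, passing the limit was not always enough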;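 note: slope of raw intensity against log time taken from 70 to 1610 s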). Particulars: recombinant KvBeta, 4-cyanobenzaldehyde reduction, at 10 µM, stronger effect = higher value.
For assay [6] the target is unchanged. In words: enhancers of rat Kvbeta2 NADPH turnover – biochemical, NADPH fluorescence, primary screen (AID 623;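 active = NADPH fluorescence slope more negative than the mean of all samples by about 3 SD, 99.7% confidence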;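 note: fluorescence intensity change per second fitted from 20 to 320 s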). The settings on record: Recombinant KvBeta, NADPH fluorescence decrease slope, 10 min; at 10 µM; stronger effect = lower value.
Assay [7] addresses Muscarinic acetylcholine receptor M4 (Homo sapiens) (UniProt P08173). In words: M4-linked GIRK flux change, two-sided – cell-based, HEK293 M4/GIRK, thallium flux, BTC-AM, M4 allosteric agonist project, primary screen (AID 625;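 active = fluorescence slope after compound addition differing from the mean of all tested samples at 99.7% confidence, mostly higher but some lower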;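 note: thallium influx through GIRK channels coupled to M4 in HEK293 cells with BTC-AM dye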). Particulars: at 10 µM, actives lie on both sides. In a few lines: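 System: HEK293 cells with M4 receptor and GIRK channels | Incubation: Cells overnight at 37 °C, BTC-AM loading 1 h, reads 2 min total | Technique: Kinetic BTC-AM fluorescence sampled at 1 Hz, 10 s pre-addition baseline | Measure: Post-addition slope, 15–24 s, of baseline-normalized fluorescence | Control set: Carbachol positive, DMSO negative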

Assay [8] in a line: inhibitors of larval lipid processing in zebrafish, primary screen, whole organism, PED6 fluorescence, gall bladder and intestine (AID 686;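 active = a full or partial loss of lipid-probe fluorescence in the fish gall bladder, intestine or both, judged by eye; inactive = no fluorescence loss, or compound toxic to the fish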;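 note: larvae 5 to 7 days old with five fish per well; signal comes from phospholipase A2 cleavage of quenched PED6 carried via bile; overnight exposure to compound and PED6 before scoring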). Particulars: Zebrafish larvae PED6 lipid processing, fluorescence scoring; screened at 20 µM (by protocol). In a few lines: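 Test system – live zebrafish larvae aged 5-7 days, whole organism · Buffer or medium – E3 fish medium · Reagent – quenched phospholipase substrate PED6, 100 nM final, ingested by larvae · Doses – 20 µM single dose · Incubation – overnight compound and PED6 incubation · Technique – visual fluorescence microscopy scoring of gall bladder, gut · Read-out basis – visual per-well fluorescence inhibition score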

Assay [9] can be described thus: loss of swimming-algae plug formation – whole organism, Chlamydomonas reinhardtii, WT vs cilia-less mutant, absorbance, 96-well, primary screen (AID 463189;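 active = inhibition at or above 50% relative to wild type and mutant plate controls; inactive = inhibition below 50%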;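 note: 0% = wild type cc124 cells in DMSO and 100% = ciliumless bld1 mutant cells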). The settings on record: Chlamydomonas reinhardtii gravitaxis, OD600 absorbance, 2 days; at 10 µM; stronger effect = higher value.
[10] abbreviates: measured here: cell density z-score.
Setting [11] is: measured here: nuclear c-Myc green intensity z-score.
Where [12] appears, read: measured here: nuclear pErk red intensity z-score, stronger effect = higher value.

The source made the active and inactive calls.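 Rule for the calls, unless noted: active = compounds giving at least 50% inhibition in the cell-based MKP-3 phosphatase rescue imaging test; inactive = the rest.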

Muscarinic acetylcholine receptor M4 (Homo sapiens), sequence (P08173 whole entry, looked up): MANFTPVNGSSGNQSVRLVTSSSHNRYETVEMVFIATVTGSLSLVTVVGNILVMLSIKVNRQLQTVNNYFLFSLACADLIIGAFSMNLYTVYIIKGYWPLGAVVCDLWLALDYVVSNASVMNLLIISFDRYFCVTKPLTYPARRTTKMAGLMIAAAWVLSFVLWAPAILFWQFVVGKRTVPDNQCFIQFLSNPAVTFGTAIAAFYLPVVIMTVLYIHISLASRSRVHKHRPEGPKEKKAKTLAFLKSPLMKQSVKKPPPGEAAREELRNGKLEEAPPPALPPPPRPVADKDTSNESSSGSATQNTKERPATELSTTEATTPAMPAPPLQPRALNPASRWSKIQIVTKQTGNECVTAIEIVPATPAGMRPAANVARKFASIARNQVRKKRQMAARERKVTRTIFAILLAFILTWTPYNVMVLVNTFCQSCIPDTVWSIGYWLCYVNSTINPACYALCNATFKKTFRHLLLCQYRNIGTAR
Voltage-gated potassium channel subunit beta-2 (Rattus norvegicus), sequence (P62483 whole entry, looked up): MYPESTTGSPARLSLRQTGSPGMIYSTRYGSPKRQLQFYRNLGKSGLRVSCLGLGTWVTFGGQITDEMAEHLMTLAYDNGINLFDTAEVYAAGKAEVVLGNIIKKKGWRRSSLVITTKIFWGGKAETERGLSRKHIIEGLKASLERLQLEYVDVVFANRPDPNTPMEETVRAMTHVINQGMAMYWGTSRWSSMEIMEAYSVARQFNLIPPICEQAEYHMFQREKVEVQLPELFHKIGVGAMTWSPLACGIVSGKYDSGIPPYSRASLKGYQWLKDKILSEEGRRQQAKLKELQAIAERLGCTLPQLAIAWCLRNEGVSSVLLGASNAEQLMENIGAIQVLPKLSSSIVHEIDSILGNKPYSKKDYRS

The term inhibition denotes the drop in the measured response relative to a control, in per cent. Turning to `CN1CCc2c(n(CC(O)CN3C(=O)c4ccccc4S3(=O)=O)c3ccccc23)C1=O` (centres undefined), the cell count in assay [1] was determined as 678. Also, the inhibition is -11.7% (inactive) in assay [1], -109% (inactive) in [2], 6.04% (inactive) in [4] and 6.44% (inactive) in [9]. The molecule also showed a nuclei count in assay [2] of 158%. The z-score is 1.84 in assay [3] (setting [10]), -0.542 in assay [3] (setting [11]) and -1.28 in assay [3] (setting [12]). Moreover, the fluorescence slope in [5] is -0.488 (inactive); in assay [7], 0.00494 (inactive). For the same molecule, in assay [6], the NADPH fluorescence slope is -3.3e-05 (inactive). Besides, in assay [8], the molecule was classed as inactive.

Consider `COC(=O)/C(C#N)=C1/SC=C(C)N1c1ccccc1`, for which the cell count in [1] was 611. Moreover, the inhibition in assay [1] is 4.9% (inactive); in assay [2], -42.5% (inactive); in [4], -13.3% (inactive); in [9] it was -8.28% (inactive). The same molecule came in with a nuclei count in assay [2] of 115%. Also, the figures for the z-score in assay [3] (setting [10]), in assay [3] (setting [11]) and in assay [3] (setting [12]) were -0.0327, -1.23 and -0.208, respectively. Moreover, the fluorescence slope in assay [5] is -0.46 (inactive); in assay [7] it was 0.00543 (inactive). In addition, in assay [6], the NADPH fluorescence slope is -5.6e-05 (inactive). In assay [8], the molecule was called inactive.

`C/C(=N\O)c1c(C)c2ccccc2n1C`: in [1], the cell count came out at 553. Further, the inhibition is -7.3% (inactive) in assay [1], -33% (inactive) in assay [2], 11.9% (inactive) in assay [4] and 15.1% (inactive) in assay [9]. In addition, the nuclei count in [2] is 155%. The z-score in assay [3] (setting [10]) is 0.633; in assay [3] (setting [11]), -0.875; in [3] (setting [12]), 0.794. Also, the fluorescence slope in assay [5] is -0.374 (inactive); in assay [7], 0.00461 (inactive). Further, the NADPH fluorescence slope in [6] was -3.2e-05 (inactive). In addition, the molecule was classed as inactive in [8].

Take `CCCOc1ccccc1C(=O)NCCCC(=O)O`: the cell count in [1] was 697. In addition, the inhibition is 10.3% (inactive) in assay [1], -31.2% (inactive) in assay [2], 1.63% (inactive) in assay [4] and 23.9% (inactive) in assay [9]. In [2], the nuclei count worked out at 137%. The z-score is 0.264 in [3] (setting [10]), 0.35 in [3] (setting [11]) and -1.68 in [3] (setting [12]). Further, the fluorescence slope in [5] was -0.447 (inactive); in assay [7], 0.00573 (inactive). Further, the NADPH fluorescence slope in assay [6] is -6.8e-05 (inactive). In [8], the molecule was classed as inactive.

For the molecule `COc1ccc(C(=O)CCN2CCCCCC2)cc1`, in assay [1], the cell count stood at 387. The inhibition was -7.4% (inactive) in [1], -32.1% (inactive) in [2], 5.42% (inactive) in [4] and -0.057% (inactive) in [9]. The nuclei count in assay [2] was 148%. Also, the z-score was -0.26 in [3] (setting [10]), -0.113 in [3] (setting [11]) and -0.00775 in assay [3] (setting [12]). Moreover, the figures for the fluorescence slope in [5] and in assay [7] were -0.438 (inactive) and 0.00485 (inactive), respectively. In assay [6], the NADPH fluorescence slope is -0.000102 (inactive). Also, the outcome in [8] was “inactive; toxic”.

Take `CCc1cc(=O)oc2cc(C)c(CN3CCCCC3)c(O)c12`: the cell count in assay [1] was found to be 612. Further, the inhibition in assay [1] is -9.1% (inactive); in assay [2], 31% (inactive); in assay [4], -8.95% (inactive); in assay [9], 4.62% (inactive). In addition, the nuclei count in [2] was 182%. Besides, the z-score is -0.916 in assay [3] (setting [10]), -0.125 in [3] (setting [11]) and 1.01 in assay [3] (setting [12]). Further, the fluorescence slope in assay [5] is -0.464 (inactive); in [7], 0.00459 (inactive). For the same molecule, the NADPH fluorescence slope in assay [6] is -6.3e-05 (inactive). Also, the result in assay [8] was inactive.

With `COc1ccccc1NC(=O)CSc1nnc(-c2ccc(NC(C)=O)cc2)n1C`, the cell count in [1] came to 661. The inhibition in assay [1] was -6% (inactive); in assay [2], -36.2% (inactive); in [4], 12.8% (inactive); in assay [9], -1.17% (inactive). Besides, the nuclei count in assay [2] was determined as 198%. The results for the z-score in [3] (setting [10]), in [3] (setting [11]) and in [3] (setting [12]) were -0.0402, -0.306 and 0.506, respectively. Besides, the fluorescence slope in [5] was -0.46 (inactive); in assay [7] it was 0.00538 (inactive). The NADPH fluorescence slope in assay [6] is -0.000106 (inactive). Moreover, the outcome in assay [8] was inactive.

For the molecule `Cc1cccc(-c2nnc3n2N=C(c2ccc(Br)cc2)CS3)c1`, the cell count in assay [1] was 769. Further, the inhibition was -2.9% (inactive) in assay [1], -27.2% (inactive) in [2], -2.91% (inactive) in [4] and -0.766% (inactive) in assay [9]. Besides, the nuclei count in assay [2] turned out to be 176%. Also, the z-score in [3] (setting [10]) was -0.385; in assay [3] (setting [11]) it was 0.639; in [3] (setting [12]) it was 0.0185. Further, the figures for the fluorescence slope in assay [5] and in assay [7] were -0.433 (inactive) and 0.006 (inactive), respectively. For the same molecule, in assay [6], the NADPH fluorescence slope was -5.4e-05 (inactive). Besides, the molecule was classed as inactive in assay [8].

For `CC(NC(=O)CSc1nnc(COc2ccccc2)o1)c1ccccc1` (centres undefined), the cell count in assay [1] was determined as 397. The inhibition was 1.7% (inactive) in [1], -35.2% (inactive) in assay [2], -6.86% (inactive) in assay [4] and 5.02% (inactive) in assay [9]. In addition, the nuclei count in assay [2] was found to be 134%. Also, the z-score was -0.868 in assay [3] (setting [10]), 0.275 in assay [3] (setting [11]) and 1.84 in [3] (setting [12]). Moreover, the fluorescence slope in [5] is -0.453 (inactive); in assay [7], 0.00476 (inactive). For the same molecule, the NADPH fluorescence slope in assay [6] is -0.000143 (inactive). Besides, the molecule was called inactive in assay [8].

Take `CCCc1nc(N2CCCC2)c(C#N)c2c1CCCC2`: the cell count in [1] came to 605. Moreover, the inhibition in assay [1] was -1.2% (inactive); in assay [2], -118% (inactive); in assay [4], -5.81% (inactive); in assay [9] it was 4.3% (inactive). The nuclei count in assay [2] was 141%. Moreover, the figures for the z-score in [3] (setting [10]), in assay [3] (setting [11]) and in [3] (setting [12]) were -1.08, 0.0644 and -0.444, respectively. Also, the fluorescence slope in assay [5] is -0.448 (inactive); in assay [7], 0.00554 (inactive). The NADPH fluorescence slope in [6] was -9.6e-05 (inactive). In assay [8], the outcome was inactive.

In the case of `CN(C)c1cccc2c(S(=O)(=O)N3CCOCC3)cccc12`, the cell count in assay [1] turned out to be 607. In addition, the inhibition was -7.5% (inactive) in assay [1], -24.7% (inactive) in assay [2], -9.91% (inactive) in assay [4] and -1.61% (inactive) in assay [9]. The same molecule gave a nuclei count in assay [2] of 157%. Besides, the z-score in assay [3] (setting [10]) was -2.51; in assay [3] (setting [11]), 1.31; in [3] (setting [12]), -0.367. Moreover, the fluorescence slope in assay [5] is -0.275 (inactive); in assay [7] it was 0.00799 (inactive). Besides, in assay [6], the NADPH fluorescence slope was -7.8e-05 (inactive). Besides, in assay [8], the call was inactive.

For `CCOC(=O)c1[nH]c2ccc(OC)cc2c1NC(=O)CCN1CCCC(C)C1` (centres undefined), the cell count in [1] is 521. Further, the inhibition in assay [1] was -0.1% (inactive); in assay [2], 9.9% (inactive); in [4], 11.4% (inactive); in assay [9] it was 28.8% (inactive). Besides, in [2], the nuclei count came out at 100%. The z-score is -0.422 in assay [3] (setting [10]), -0.411 in assay [3] (setting [11]) and -1.15 in assay [3] (setting [12]). Besides, the fluorescence slope in [5] is -0.351 (inactive); in assay [7] it was 0.00513 (inactive). Besides, in assay [6], the NADPH fluorescence slope was -1.8e-05 (inactive). In addition, in assay [8], the molecule was called inactive.

For `CNc1oc(-c2ccccc2Cl)nc1C#N`, the cell count in assay [1] worked out at 368. Also, the inhibition in assay [1] is 4.3% (inactive); in [2], 23.8% (inactive); in assay [4], 3.56% (inactive); in [9], 19.9% (inactive). This molecule displayed a nuclei count in assay [2] of 79.3%. In addition, the z-score in assay [3] (setting [10]) is 0.949; in assay [3] (setting [11]), -0.665; in assay [3] (setting [12]) it was 0.059. Also, the results for the fluorescence slope in assay [5] and in assay [7] were -0.594 (inactive) and 0.00508 (inactive), respectively. For the same molecule, the NADPH fluorescence slope in [6] is -4.5e-05 (inactive). The outcome in [8] was “active; weak signal in gallbladder and intestine”.

These data come from PubChem BioAssay.
